According to publication PMC4608532 (ChemistryOpen, 2015):

Tested on: HUVEC
Test: In vitro morphogenesis assay on HUVEC plated on Matrigel, VEGF-stimulated
Assay type: cell-based, Human
Settings: 5 h incubation
In short: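 HUVEC (passages 2–10) were maintained at 37 °C, 5% CO2 in medium with 2% FBS and growth factors. 2.5×10^4 cells were seeded on pre-polymerized Matrigel and incubated for 5 h at 37 °C with or without test compound, under VEGF 10 ng mL−1 stimulation. Networks were imaged by phase contrast and scored as total branch length in pixels, with open ramifications counted as branches. Data were normalized to VEGF alone and given as mean±S.D. of 4–10 experiments, with a two-tailed paired Student's t test.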

Row | Substance | VEGF-induced morphogenesis, % of VEGF alone (1 μM, VEGF 10 ng mL−1, length of branches, p>0.05) | effect on new capillary network formation induced by VEGF165 (in words) (VEGF165 10 ng mL−1)
1 | Ac-KQMYLELGYATIKWL-NH2 [Compound 14, Ac-Lys-Gln-Met-Tyr-Leu-Glu-Leu-Gly-Tyr-Ala-Thr-Ile-Lys-Trp-Leu-amide] | 82 %±21% | –
2 | cyclo[DKP-RGD] [Compound 1] | – | markedly decreased
